Reference: the M2OR odorant receptor database

Assays:
Conditions in all cases: stereoisomer not certain
[1] = tested on: OR1A2 G256C W293C
In short: (§1)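 Whether a receptor–molecule pair is responsive (active) rests on the original authors' judgment that its measured signal was statistically different from baseline. Pairs without that judgment are non-responsive (inactive). Sources used varied assay methods, commonly transient luciferase assays in mammalian cell lines.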

[2] = tested on: OR1B1
In short: as §1

[3] = molecular target: OR1C1 (Homo sapiens) (UniProt Q15619)
OR1C1 (Homo sapiens), sequence (Q15619 whole entry): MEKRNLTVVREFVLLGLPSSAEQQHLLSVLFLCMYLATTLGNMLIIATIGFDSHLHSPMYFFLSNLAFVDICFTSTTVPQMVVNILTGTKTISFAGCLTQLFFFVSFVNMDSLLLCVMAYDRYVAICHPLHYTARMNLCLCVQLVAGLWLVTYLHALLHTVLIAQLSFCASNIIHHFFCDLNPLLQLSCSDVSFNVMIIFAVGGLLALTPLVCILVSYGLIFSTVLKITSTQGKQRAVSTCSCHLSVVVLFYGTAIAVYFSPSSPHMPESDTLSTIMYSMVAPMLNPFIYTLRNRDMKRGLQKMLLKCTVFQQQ
In short: as §1

[4] = molecular target: OR1D5 (Homo sapiens) (UniProt P58170)
OR1D5 (Homo sapiens), sequence (P58170 whole entry): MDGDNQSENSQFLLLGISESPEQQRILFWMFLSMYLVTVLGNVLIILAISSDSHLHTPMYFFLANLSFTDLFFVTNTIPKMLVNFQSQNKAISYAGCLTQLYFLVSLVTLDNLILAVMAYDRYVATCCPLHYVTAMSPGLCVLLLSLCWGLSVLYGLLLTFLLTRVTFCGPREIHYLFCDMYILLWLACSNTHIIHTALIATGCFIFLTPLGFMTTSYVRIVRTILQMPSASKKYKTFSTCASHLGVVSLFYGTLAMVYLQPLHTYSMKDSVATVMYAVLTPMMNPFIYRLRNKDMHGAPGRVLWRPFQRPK
In short: as §1

[5] = molecular target: OR1E1 (Homo sapiens) (UniProt P30953)
OR1E1 (Homo sapiens), sequence (P30953 whole entry): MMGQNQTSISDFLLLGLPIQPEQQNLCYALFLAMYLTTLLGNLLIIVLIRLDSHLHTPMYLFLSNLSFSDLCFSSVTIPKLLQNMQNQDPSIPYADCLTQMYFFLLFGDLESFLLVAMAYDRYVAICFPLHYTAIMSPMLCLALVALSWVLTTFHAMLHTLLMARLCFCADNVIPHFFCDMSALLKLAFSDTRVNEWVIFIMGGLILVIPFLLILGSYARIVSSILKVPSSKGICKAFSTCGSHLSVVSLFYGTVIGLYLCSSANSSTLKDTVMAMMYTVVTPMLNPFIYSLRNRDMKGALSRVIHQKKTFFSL
In short: as §1

[6] = molecular target: OR1E2 (Homo sapiens) (UniProt P47887)
OR1E2 (Homo sapiens), sequence (P47887 whole entry): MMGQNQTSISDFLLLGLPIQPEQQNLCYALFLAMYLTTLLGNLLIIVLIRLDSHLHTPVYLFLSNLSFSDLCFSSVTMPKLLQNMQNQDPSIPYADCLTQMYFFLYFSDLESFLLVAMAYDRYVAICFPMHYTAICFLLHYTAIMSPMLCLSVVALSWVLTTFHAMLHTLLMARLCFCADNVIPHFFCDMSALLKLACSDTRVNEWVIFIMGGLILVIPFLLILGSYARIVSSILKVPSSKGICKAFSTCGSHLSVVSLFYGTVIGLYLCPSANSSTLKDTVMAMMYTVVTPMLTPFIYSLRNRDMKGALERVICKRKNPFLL
In short: as §1

[7] = tested on: OR1E2
OR1E2, sequence (as listed by the source): as the sequence (P47887 whole entry) above, with C27R counted along it
In short: as §1

[8] = molecular target: OR1F1 (Homo sapiens) (UniProt O43749)
OR1F1 (Homo sapiens), sequence (O43749 whole entry): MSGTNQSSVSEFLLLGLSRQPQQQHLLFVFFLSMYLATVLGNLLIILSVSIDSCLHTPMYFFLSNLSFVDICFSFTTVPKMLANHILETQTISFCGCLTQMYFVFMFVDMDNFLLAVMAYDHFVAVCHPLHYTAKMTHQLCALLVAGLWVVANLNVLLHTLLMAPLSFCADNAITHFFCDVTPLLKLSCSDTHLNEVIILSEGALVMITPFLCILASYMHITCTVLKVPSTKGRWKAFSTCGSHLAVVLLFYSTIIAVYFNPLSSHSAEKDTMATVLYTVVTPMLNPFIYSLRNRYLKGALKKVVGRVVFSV
In short: as §1

[9] = molecular target: OR1F12P (Homo sapiens) (UniProt Q8NHA8)
OR1F12P (Homo sapiens), sequence (Q8NHA8 whole entry): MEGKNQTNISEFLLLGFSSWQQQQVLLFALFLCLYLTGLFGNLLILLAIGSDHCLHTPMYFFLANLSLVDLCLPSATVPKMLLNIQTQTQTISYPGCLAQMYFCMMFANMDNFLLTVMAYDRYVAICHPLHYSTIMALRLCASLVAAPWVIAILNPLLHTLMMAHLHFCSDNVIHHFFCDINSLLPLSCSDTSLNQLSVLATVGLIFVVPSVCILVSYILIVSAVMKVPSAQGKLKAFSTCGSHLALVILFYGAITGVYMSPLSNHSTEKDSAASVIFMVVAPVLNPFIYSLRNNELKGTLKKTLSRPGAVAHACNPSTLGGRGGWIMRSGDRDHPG
In short: as §1

[10] = tested on: OR1F1
OR1F1, sequence (as listed by the source): as the sequence (O43749 whole entry) above, with F75S counted along it
In short: as §1

[11] = molecular target: OR1I1 (Homo sapiens) (UniProt O60431)
OR1I1 (Homo sapiens), sequence (O60431 whole entry): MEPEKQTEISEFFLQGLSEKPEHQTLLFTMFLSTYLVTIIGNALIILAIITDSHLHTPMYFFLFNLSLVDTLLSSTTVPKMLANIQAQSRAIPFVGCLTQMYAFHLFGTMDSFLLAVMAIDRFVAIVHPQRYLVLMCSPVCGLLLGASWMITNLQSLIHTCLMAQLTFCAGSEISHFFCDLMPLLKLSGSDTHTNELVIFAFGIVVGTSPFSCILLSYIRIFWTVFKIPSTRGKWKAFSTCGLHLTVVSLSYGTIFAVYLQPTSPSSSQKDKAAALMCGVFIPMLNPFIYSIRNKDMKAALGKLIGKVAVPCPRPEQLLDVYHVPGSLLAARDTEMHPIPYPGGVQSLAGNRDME
In short: as §1

[12] = molecular target: OR1J1 (Homo sapiens) (UniProt Q8NGS3)
OR1J1 (Homo sapiens), sequence (Q8NGS3 whole entry): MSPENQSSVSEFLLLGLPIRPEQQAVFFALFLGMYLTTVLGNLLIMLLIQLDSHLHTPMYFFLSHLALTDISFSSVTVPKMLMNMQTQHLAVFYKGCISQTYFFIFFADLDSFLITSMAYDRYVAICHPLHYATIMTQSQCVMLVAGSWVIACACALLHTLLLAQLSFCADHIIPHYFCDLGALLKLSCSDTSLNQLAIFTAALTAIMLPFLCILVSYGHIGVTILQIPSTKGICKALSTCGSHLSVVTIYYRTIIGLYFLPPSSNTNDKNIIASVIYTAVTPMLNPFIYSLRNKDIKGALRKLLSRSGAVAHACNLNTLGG
In short: as §1

[13] = molecular target: OR1J2 (Homo sapiens) (UniProt Q8NGS2)
OR1J2 (Homo sapiens), sequence (Q8NGS2 whole entry): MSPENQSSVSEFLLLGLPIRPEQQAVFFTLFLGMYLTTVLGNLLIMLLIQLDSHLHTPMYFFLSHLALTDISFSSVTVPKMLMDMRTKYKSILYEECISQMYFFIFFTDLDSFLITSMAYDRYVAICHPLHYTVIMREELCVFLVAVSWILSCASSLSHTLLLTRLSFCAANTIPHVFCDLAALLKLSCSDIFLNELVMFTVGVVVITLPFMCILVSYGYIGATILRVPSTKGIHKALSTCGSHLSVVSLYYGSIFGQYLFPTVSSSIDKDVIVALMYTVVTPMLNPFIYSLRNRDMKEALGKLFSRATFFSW
In short: as §1

[14] = molecular target: OR1J4 (Homo sapiens) (UniProt Q8NGS1)
OR1J4 (Homo sapiens), sequence (Q8NGS1 whole entry): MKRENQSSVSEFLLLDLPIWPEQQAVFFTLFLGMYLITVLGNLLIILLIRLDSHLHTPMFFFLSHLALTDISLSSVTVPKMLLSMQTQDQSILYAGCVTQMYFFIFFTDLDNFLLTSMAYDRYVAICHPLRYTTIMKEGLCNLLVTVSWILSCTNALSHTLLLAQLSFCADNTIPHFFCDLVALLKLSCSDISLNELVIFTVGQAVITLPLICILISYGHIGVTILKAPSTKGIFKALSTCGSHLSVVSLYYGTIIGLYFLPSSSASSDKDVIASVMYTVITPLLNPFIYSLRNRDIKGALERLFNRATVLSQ
In short: as §1

[15] = molecular target: OR1K1 (Homo sapiens) (UniProt Q8NGR3)
OR1K1 (Homo sapiens), sequence (Q8NGR3 whole entry): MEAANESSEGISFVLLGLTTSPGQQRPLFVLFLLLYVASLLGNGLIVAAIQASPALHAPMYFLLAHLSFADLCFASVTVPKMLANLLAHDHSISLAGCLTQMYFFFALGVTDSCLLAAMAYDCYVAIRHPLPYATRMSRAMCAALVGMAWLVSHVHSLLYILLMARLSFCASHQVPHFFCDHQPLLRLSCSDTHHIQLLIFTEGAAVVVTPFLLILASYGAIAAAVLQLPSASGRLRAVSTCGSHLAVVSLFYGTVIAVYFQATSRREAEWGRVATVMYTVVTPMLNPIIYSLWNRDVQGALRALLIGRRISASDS
In short: as §1

[16] = molecular target: OR1D4 (Homo sapiens) (UniProt P47884)
OR1D4 (Homo sapiens), sequence (P47884 whole entry): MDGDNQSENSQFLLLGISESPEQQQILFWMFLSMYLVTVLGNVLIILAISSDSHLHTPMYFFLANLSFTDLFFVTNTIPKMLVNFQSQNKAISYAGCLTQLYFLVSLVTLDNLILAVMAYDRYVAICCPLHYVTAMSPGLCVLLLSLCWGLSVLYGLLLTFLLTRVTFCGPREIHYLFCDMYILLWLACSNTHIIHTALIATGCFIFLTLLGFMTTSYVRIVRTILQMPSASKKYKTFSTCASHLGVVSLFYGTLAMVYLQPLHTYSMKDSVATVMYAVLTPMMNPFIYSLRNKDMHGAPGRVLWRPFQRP
In short: as §1

[17] = molecular target: OR1E3 (Homo sapiens) (UniProt Q8WZA6)
OR1E3 (Homo sapiens), sequence (Q8WZA6 whole entry): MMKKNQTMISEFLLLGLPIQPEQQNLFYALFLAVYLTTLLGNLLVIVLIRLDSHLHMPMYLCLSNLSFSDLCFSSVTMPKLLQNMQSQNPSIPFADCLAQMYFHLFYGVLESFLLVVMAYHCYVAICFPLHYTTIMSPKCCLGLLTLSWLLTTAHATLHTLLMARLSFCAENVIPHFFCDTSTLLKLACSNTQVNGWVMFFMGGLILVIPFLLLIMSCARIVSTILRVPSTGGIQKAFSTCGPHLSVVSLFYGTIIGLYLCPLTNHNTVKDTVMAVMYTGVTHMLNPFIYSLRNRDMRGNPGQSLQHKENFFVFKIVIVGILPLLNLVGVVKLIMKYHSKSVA
In short: as §1

Measured: odorant receptor agonist call;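 further: active if original authors judged signal statistically different from baseline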

OR1B1, sequence (as listed by the source): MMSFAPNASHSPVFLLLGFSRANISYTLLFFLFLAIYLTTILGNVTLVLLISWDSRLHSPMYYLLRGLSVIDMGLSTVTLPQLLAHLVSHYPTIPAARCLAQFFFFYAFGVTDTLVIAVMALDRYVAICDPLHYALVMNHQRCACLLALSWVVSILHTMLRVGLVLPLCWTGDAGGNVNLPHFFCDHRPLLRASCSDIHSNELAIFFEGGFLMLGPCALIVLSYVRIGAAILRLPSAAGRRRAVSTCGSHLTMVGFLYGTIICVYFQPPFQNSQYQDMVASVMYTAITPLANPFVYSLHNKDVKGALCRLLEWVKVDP

C=CCOC(=O)Cc1ccccc1
not listed: [16] | [17]
inactive: all other assays above

Cc1c([N+](=O)[O-])c(C)c([N+](=O)[O-])c(C(C)(C)C)c1[N+](=O)[O-]
not listed: [1] | [5] | [7] | [10] | [13] | [14]
inactive: all other assays above
